The source of these data is ChEMBL document CHEMBL1955828, “Anti-mycobacterial activities of some cationic and anionic calix[4]arene derivatives” (Bioorg Med Chem, 2012).

The test system of test [1] is Mycobacterium tuberculosis. Briefly: Antimycobacterial activity against isoniazid-resistant Mycobacterium tuberculosis MYC5165 after 6 days by MTT assay. Type of test: functional, organism-based. The following applies: MYC5165, 144 h. Summed up:
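Twofold serial compound dilutions in Middlebrook 7H9 broth were inoculated with bacterial suspension in 7H9 (H37Rv, or INH-resistant MYC5165) and incubated 6 days. MTT (1 mg/mL) was then added, followed by 1 more day of incubation, solubilisation buffer, and OD read at 570 nm. MIC was the lowest concentration inhibiting growth relative to untreated bacilli, and IC50 was also determined.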
In general terms: Tetrazolium dyes change colour on reduction, which living cells bring about.

The nature of test [2]: Selectivity ratio of CC50 for human MRC5 cells to MIC for isoniazid-resistant Mycobacterium tuberculosis MYC5165. The test is classed as functional.
In test [3] the test system is Mycobacterium tuberculosis. Briefly: Ratio of MIC for isoniazid to compound MIC isoniazid-resistant Mycobacterium tuberculosis MYC5165 after 6 days by MTT assay. Type of test: functional.

In brackets after ≈: the same amount, converted by molar mass.

What is called IC50 is the midpoint of a concentration-inhibition curve. Broadly, the MIC is the lowest concentration that inhibits growth of the organism. For `NCCc1cc2c(O)c(c1)Cc1cc(CCN)cc(c1O)Cc1cc(CCN)cc(c1O)Cc1cc(CCN)cc(c1O)C2`, in test [1], half-maximal inhibition (IC50) was put at 0.7 µM and the MIC turned out to be 3.2 µM (≈ 1.91 µg/mL).
As for `Cc1ccc(-c2ccc(COc3c4cc(CCN)cc3Cc3cc(CCN)cc(c3O)Cc3cc(CCN)cc(c3OCc3ccc(-c5ccc(C)cn5)nc3)Cc3cc(CCN)cc(c3O)C4)cn2)nc1`, in test [1], the IC50 stood at 0.5 µM and 1.6 µM (≈ 1.54 µg/mL) was the least that counted as inhibitory (MIC).
As for `Cc1ccc(-c2ccc(COc3c4cc(CCNC(=N)N)cc3Cc3cc(CCNC(=N)N)cc(c3O)Cc3cc(CCNC(=N)N)cc(c3OCc3ccc(-c5ccc(C)cn5)nc3)Cc3cc(CCNC(=N)N)cc(c3O)C4)cn2)nc1.O=C(O)C(F)(F)F`, the Ratio in test [2] worked out at 85. In test [1], this compound registered an IC50 of 0.1 µM and an MIC of 0.4 µM. Besides, the Ratio in test [3] worked out at 15.
The matching figures for `Cc1csc(-c2nc(COc3c4cc(CCNC(=N)N)cc3Cc3cc(CCNC(=N)N)cc(c3O)Cc3cc(CCNC(=N)N)cc(c3OCc3csc(-c5nc(C)cs5)n3)Cc3cc(CCNC(=N)N)cc(c3O)C4)cs2)n1.O=C(O)C(F)(F)F`: 6, < 0.1 µM, 0.1 µM and 125.
In the case of `N=C(N)NCCc1cc2c(O)c(c1)Cc1cc(CCNC(=N)N)cc(c1O)Cc1cc(CCNC(=N)N)cc(c1O)Cc1cc(CCNC(=N)N)cc(c1O)C2.O=C(O)C(F)(F)F`, the Ratio in test [2] is given as 256. In test [1], this compound yielded an IC50 of 0.1 µM and an MIC of 0.8 µM. In test [3], the Ratio turned out to be 15.
The compound `O=C(O)c1cn(C2CC2)c2cc(N3CCNCC3)c(F)cc2c1=O` [CIPROFLOXACIN] had an MIC in test [1] of 2.5 µM (≈ 0.828 µg/mL).
In the case of `NNC(=O)c1ccncc1` [ISONIAZID], in test [1], the MIC turned out to be 12.5 µM (≈ 1.71 µg/mL).
